High-throughput results deposited in PubChem BioAssay by Johns Hopkins Ion Channel Center.
TRPC4 act = activators of mouse TRPC4 channel. Q9QUQ5. HEK293 TRPC4beta/mu-opioid, Fluo4 calcium fluorescence; hits give high values. B-score at 10 µM. 0.49% of 310,000 active. AID 2237;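 active means B-score above 5 SD of library B-scores, and initial fluorescence ratio not above library mean plus 5 SD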;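 further: positive B-score marks a calcium rise read as TRPC4 activation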
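System – HEK293 cells stably co-expressing mouse TRPC4beta and mu-opioid receptor · Signal – Fluo4 calcium-sensitive dye fluorescence, kinetic, 1 Hz baseline · Benchmarks – buffer (low) and maximal DAMGO (high) · Read-out – B score of integrated fluorescence ratio per well · Incubation – dye loading 45 min room temperature, 110 s kinetic read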
TRPC6 activator = activates the mouse TRPC6 cation channel. HEK293-TRPC6 membrane potential dye fluorescence; hits give high values. B-score at 10 µM. Q61143. 0.13% of 310,000 active;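 active means B-score of the integrated fluorescence ratio above library mean plus 3 SD, and starting fluorescence ratio within library mean plus 5 SD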;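 further: higher score means more depolarization so channel activation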
Target sequence (Q61143 whole entry, looked up): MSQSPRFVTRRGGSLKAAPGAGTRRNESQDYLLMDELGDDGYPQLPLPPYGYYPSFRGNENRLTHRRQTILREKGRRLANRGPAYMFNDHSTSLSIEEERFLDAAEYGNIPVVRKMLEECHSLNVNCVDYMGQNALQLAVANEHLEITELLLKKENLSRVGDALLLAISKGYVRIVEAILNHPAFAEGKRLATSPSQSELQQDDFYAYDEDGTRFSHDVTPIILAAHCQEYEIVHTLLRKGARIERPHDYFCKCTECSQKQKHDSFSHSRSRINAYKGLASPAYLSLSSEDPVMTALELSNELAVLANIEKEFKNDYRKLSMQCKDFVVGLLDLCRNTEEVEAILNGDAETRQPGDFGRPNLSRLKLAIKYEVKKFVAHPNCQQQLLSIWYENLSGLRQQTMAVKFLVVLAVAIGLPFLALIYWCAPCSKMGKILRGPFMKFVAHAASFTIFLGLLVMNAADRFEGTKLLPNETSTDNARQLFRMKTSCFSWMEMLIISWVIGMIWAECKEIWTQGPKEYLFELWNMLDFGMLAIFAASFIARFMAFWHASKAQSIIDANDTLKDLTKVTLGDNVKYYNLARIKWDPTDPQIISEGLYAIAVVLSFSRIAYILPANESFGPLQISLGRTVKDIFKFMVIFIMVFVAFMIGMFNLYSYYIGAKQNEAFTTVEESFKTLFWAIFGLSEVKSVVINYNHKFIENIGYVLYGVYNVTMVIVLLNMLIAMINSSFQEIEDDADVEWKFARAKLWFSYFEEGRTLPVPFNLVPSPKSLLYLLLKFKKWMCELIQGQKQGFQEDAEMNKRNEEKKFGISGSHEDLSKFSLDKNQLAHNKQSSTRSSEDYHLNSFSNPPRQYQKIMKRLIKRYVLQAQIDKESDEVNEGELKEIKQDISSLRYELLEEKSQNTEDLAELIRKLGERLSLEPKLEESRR
TRPC4 PAM = allosterically enhances the mouse TRPC4 cation channel; Q9QUQ5; HEK293 TRPC4beta/mu-opioid, DAMGO EC20, Fluo-4 Ca2+ flux; hits give high values; B-score at 10 µM; 0.42% of 310,000 active; AID 2227;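 active means B-score of calcium response area above 5 SD of library B-scores, with initial fluorescence ratio within 5 SD of library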;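 further: B-score of integrated fluorescence ratio over time as area under calcium response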
TRPC6 inh = mouse TRPC6 channel inhibition; AID 2553; HEK293-TRPC6, membrane potential dye, ACh-evoked depolarization; hits give low values; B-score at 10 µM; Q61143; 1.1% of 310,000 active;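 active means B-score under library mean minus 3 SD, initial fluorescence not abnormally high, positive integrated signal ratio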;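 further: B-score derived from integrated fluorescence ratio over the kinetic read; more negative B-score means stronger inhibition of depolarization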
TRPC4 inh = blocks the mouse TRPC4 cation channel. Q9QUQ5. HEK293 TRPC4beta/mu-opioid, DAMGO-evoked Fluo4 calcium flux; hits give low values. B-score at 10 µM. 0.39% of 300,000 active;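 active means B-score over 3 SD under the library average, no early fluorescence shift, positive overall ratio signal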
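System: stable TRPC4beta/mu-opioid receptor HEK293 cells; Dosing: single-point compound dosing; Measured by: Fluo4 Ca2+ flux fluorescence; Read-out basis: per-well B score of integrated baseline-normalized Fluo4 ratio.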
TRPC4 spec 2 = second selectivity test of TRPC6 inhibitors: effect on mouse TRPC4; shares compounds with TRPC6 inh; inhibition, % at 10 µM; HEK293 TRPC4/MOR, membrane potential dye fluorescence; channel activated by saturating DAMGO dose; 42% of 920 active;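 active means compounds whose fluorescence signal differed from control wells by over 3 SD, either direction, in both duplicate plates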
TRPC4 spec = mouse TRPC4 off-target activity of TRPC6 inhibitors | HEK293 TRPC4/mu-opioid, membrane potential fluorescence | shares compounds with TRPC6 inh | 61% of 920 active | AID 2777 | activity change, negative = inhibition, % at 10 µM;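 active means rise or fall in signal beyond 3 SD of buffer-only wells in both replicate plates, either sign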;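 further: integrated kinetic ratio of fluorescence range over baseline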
HEK293 MPD ctr 2-1 = parental HEK293 nonspecific activity of TRPC6 inhibitors, second screen | parental HEK293 membrane potential dye fluorescence; maximal acetylcholine challenge after compound addition | 31% of 920 active | shares compounds with TRPC6 inh | signal change vs control, % at 10 µM;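 active means membrane potential signal moving either way by over 3 SD of the maximum-effect control, in both duplicate plates, meaning non-specific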
HEK293 MPD ctr-1 = counter-screen for TRPC6 inhibitors: effect in parental HEK293 cells. shares compounds with TRPC6 inh. AID 2780. 60% of 920 active. parental HEK293 membrane potential dye fluorescence. membrane potential signal change, % at 10 µM;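 active means membrane potential signal shifting up or down by more than 3 SD of buffer-only wells, on both duplicate plates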
HEK293 MPD ctr-2 = parental HEK293 nonspecific activity of TRPC6 modulators; membrane potential dye fluorescence; AID 488924; membrane potential signal change, % at 10 µM; 51% of 2,400 active; shares compounds with TRPC6 inh;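 active means membrane potential signal moves up or down beyond 5 SD from buffer-only wells, on both duplicate plates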
HEK293 MPD ctr 2-2 = second counter-screen for TRPC6 modulators: effect in parental HEK293 cells; inhibition, % at 10 µM; AID 488926; shares compounds with TRPC6 inh; 14% of 2,400 active; membrane potential dye fluorescence; after compound, maximal acetylcholine stimulation;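 active means membrane potential signal drops by more than 5 SD from the mean control signal, in both duplicate plates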;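 further: plate controls were acetylcholine ECmax control wells for no effect and buffer only wells for full effect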
TRPC4/MOR mod = tests whether TRPC6 modulators also affect mouse TRPC4. 69% of 2,400 active. AID 488927. percent change from control (negative = decrease, positive = increase), % at 10 µM. shares compounds with TRPC6 inh. HEK293 TRPC4/mu-opioid, membrane potential fluorescence;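 active means membrane potential signal moved up or down beyond 5 SD of buffer control wells, in both duplicate plates, actives on both sides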;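 further: plate controls were assay buffer wells for no effect and DAMGO maximal-effect wells for full effect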
TRPC4/MOR inh 2 = second selectivity test of TRPC6 modulators against mouse TRPC4; shares compounds with TRPC6 inh; HEK293 TRPC4/mu-opioid, membrane potential dye fluorescence; stimulated with maximal-effect DAMGO; inhibition, % at 10 µM; 55% of 2,400 active; AID 488928;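 active means drop in membrane potential signal beyond 5 SD of the control wells in both duplicate plates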;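 further: TRPC4 counter screen for TRPC6 hits run under conditions tuned for TRPC6 not TRPC4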
TRPC6 inh conf = confirmation of mouse TRPC6 inhibitors | shares compounds with TRPC6 inh | HEK293-TRPC6, membrane potential dye, ACh-evoked depolarization | inhibition, % at 10 µM | 43% of 3,300 active | AID 488960;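 active means fluorescence ratio falls more than 5 SD below the full-stimulation control mean, in both duplicate runs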;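 further: integrated fluorescence ratio of peak minus minimum over baseline after agonist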
TRPC6 act conf = confirmation of mouse TRPC6 activators | shares compounds with TRPC6 inh | HEK293-TRPC6 membrane potential dye fluorescence, FDSS | activation, % at 10 µM | 11% of 2,800 active;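 active means ratio signal rise beyond 5 SD above unstimulated control wells' mean, seen in both duplicate runs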;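 further: plate controls were buffer EC0 wells for no effect and acetylcholine ECmax response for full effect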
An asterisk follows results filed as active; i = inactive; x = no result given. Rows were chosen to be rich in hits. Some 2.3% of all compounds tested hit in one or more screens of this group.

SMILES	TRPC4 act	TRPC6 activator	TRPC4 PAM	TRPC6 inh	TRPC4 inh	TRPC4 spec 2	TRPC4 spec	HEK293 MPD ctr 2-1	HEK293 MPD ctr-1	TRPC6 inh conf	TRPC6 act conf	others
CN(/C(=N/S(=O)(=O)c1ccccc1)c1ccccc1)S(=O)(=O)c1ccccc1	i	i	i	-6.5*	i	x	x	x	x	i	i	HEK293 MPD ctr-2=i;HEK293 MPD ctr 2-2=i;TRPC4/MOR mod=10%*;TRPC4/MOR inh 2=i
COc1ccc(C(C(=O)NCC2CCCO2)N(C(=O)CNC(=O)c2ccco2)c2cc(C)ccc2C)cc1OC (centres undefined)	i	i	i	i	i	x	x	x	x	x	x
Cc1cccc(-c2nc(NCCCN3CCOCC3)c3ccccc3n2)c1	i	i	i	-9.6*	i	38%*	-21%*	i	-284%*	79%*	i
COc1ccccc1C(=O)Nc1c(C(=O)N(CCN(C)C)Cc2ccco2)oc2ccccc12	i	i	i	i	i	x	x	x	x	x	x
Cc1ccn2c(=O)c(C(=O)NCCCN3CCCCC3C)c(O)nc2c1 (centres undefined)	i	i	i	-5.3*	i	x	x	x	x	76%*	i	HEK293 MPD ctr-2=-274%*;HEK293 MPD ctr 2-2=70%*;TRPC4/MOR mod=-44%*;TRPC4/MOR inh 2=56%*
CCN1CCN(CCNC(=O)CCc2c(C)c3c(C)nn(-c4ccccc4)c3n(C)c2=O)CC1	i	i	i	i	i	x	x	x	x	x	x
Cc1c(NS(=O)(=O)c2ccc(N(C)C3CCCCC3)c([N+](=O)[O-])c2)c(=O)n(-c2ccccc2)n1C	i	i	i	i	i	x	x	x	x	x	x
CCOC(=O)C1CCN(C(c2cc3ccc(C)c(C)c3[nH]c2=O)c2nnnn2C2CCCCC2)CC1 (centres undefined)	i	i	i	-8.8*	i	i	i	i	i	i	x
COc1ccc(NC(=O)Nc2c(C)n(C)n(-c3ccccc3)c2=O)c(OC)c1	i	i	i	-5*	i	x	x	x	x	i	i	HEK293 MPD ctr-2=i;HEK293 MPD ctr 2-2=i;TRPC4/MOR mod=i;TRPC4/MOR inh 2=i
CC(=O)NCC(c1cccs1)S(=O)(=O)c1ccc(F)cc1 (centres undefined)	i	i	i	i	i	x	x	x	x	x	x
Cc1ccc(O)c(Nc2nc(-c3ccccc3)nc3ccccc23)c1	i	i	i	i	i	x	x	x	x	x	x
CCOC(=O)N1CCN(C(=S)NC(=O)C23CC4CC(CC(C4)C2)C3)CC1	i	i	i	-5*	i	x	x	x	x	i	i	HEK293 MPD ctr-2=i;HEK293 MPD ctr 2-2=i;TRPC4/MOR mod=i;TRPC4/MOR inh 2=i
Cc1cc(Nc2cccc([N+](=O)[O-])c2)c2ccccc2n1	i	i	i	-8.1*	i	x	x	x	x	46%*	i	HEK293 MPD ctr-2=-164%*;HEK293 MPD ctr 2-2=i;TRPC4/MOR mod=-34%*;TRPC4/MOR inh 2=52%*
